Series [1] has as its system Staphylococcus aureus. Kind of series: Antimicrobial activity against methicillin-sensitive Staphylococcus aureus NRS72 assessed as reduction in bacterial growth incubated for 18 to 20 hrs at 37 degC by broth microdilution method. It is filed as functional. In outline:
(§1)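 Modified CLSI broth microdilution. Bacterial suspension of about 1 × 10^5 CFU/mL in tryptic soy broth. Each agent was added in triplicate to the first row and serially diluted down the plate. Plates were incubated at 37 °C for 18-20 h. MIC was read as the lowest concentration with no visible growth.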
(In general: In broth dilution the organism is exposed to a series of concentrations in liquid medium.)

The test system of series [2] is Staphylococcus aureus. Kind of series: Antimicrobial activity against methicillin-resistant Staphylococcus aureus USA100 assessed as reduction in bacterial growth incubated for 18 to 20 hrs at 37 degC by broth microdilution method. The series is classed as functional. In outline: as §1
For series [3], the system named is Staphylococcus aureus. Kind of series: Antimicrobial activity against methicillin-resistant Staphylococcus aureus USA200 assessed as reduction in bacterial growth incubated for 18 to 20 hrs at 37 degC by broth microdilution method. The series is classed as functional. In outline:
as §1

The test system of series [4] is Staphylococcus aureus. As to the kind of experiment: Antimicrobial activity against methicillin-resistant Staphylococcus aureus USA300 assessed as reduction in bacterial growth incubated for 18 to 20 hrs at 37 degC by broth microdilution method. It is filed as functional. In outline:
as §1

For series [5], the system named is Staphylococcus aureus. As to the kind of experiment: Antimicrobial activity against methicillin-resistant Staphylococcus aureus USA500 assessed as reduction in bacterial growth incubated for 18 to 20 hrs at 37 degC by broth microdilution method. It is filed as functional. An outline of the steps:
as §1

For series [6], the system named is Staphylococcus aureus. Kind of series: Antimicrobial activity against methicillin-resistant Staphylococcus aureus USA700 assessed as reduction in bacterial growth incubated for 18 to 20 hrs at 37 degC by broth microdilution method. It is filed as functional. An outline of the steps:
as §1

Series [7] relates to Staphylococcus aureus. As to the kind of experiment: Antimicrobial activity against methicillin-resistant Staphylococcus aureus NRS119 assessed as reduction in bacterial growth incubated for 18 to 20 hrs at 37 degC by broth microdilution method. It is filed as functional. In outline: as §1
The subject of series [8] is Staphylococcus aureus. Kind of series: Antimicrobial activity against vancomycin-intermediate-resistant Staphylococcus aureus NRS1 assessed as reduction in bacterial growth incubated for 18 to 20 hrs at 37 degC by broth microdilution method. It is filed as functional. An outline of the steps: as §1
The subject of series [9] is Staphylococcus aureus. As to the kind of experiment: Antimicrobial activity against vancomycin-resistant Staphylococcus aureus VRS2 assessed as reduction in bacterial growth incubated for 18 to 20 hrs at 37 degC by broth microdilution method. The series is classed as functional. An outline of the steps: as §1
Series [10] has as its system J774. Kind of series: Cytotoxicity against mouse J774 cells assessed as reduction in cell viability at 32 uM incubated for 2 hrs by MTS assay. To be noted: j774, 2 h. The series is classed as cell-based. In outline:
(§2)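 Murine J774 macrophages grown in DMEM with 10% FBS at 37 °C, 5% CO2. Compounds were tested in triplicate at 16, 32, 64 and 128 μM for 2 h, with DMSO-matched vehicle controls. MTS reagent was then added and absorbance read at OD490. Viability is given as percent of DMSO-treated cells (mean of triplicate ± standard deviation), compared by paired t-test (P < 0.05).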

Series [11] relates to J774. Kind of series: Cytotoxicity against mouse J774 cells assessed as reduction in cell viability at 64 uM incubated for 2 hrs by MTS assay. It is filed as cell-based. The conditions noted are these: j774, 2 h. In outline:
as §2

Series [12] has as its system J774. It is filed as cell-based. To be noted: mouse, j774, 2 h, 128 µM.

Molecules are shown by their SMILES. Converted amounts (≈) assume the structure as drawn. A value given as a limit tells only on which side of the number the result lay.

Usually MIC stands for the lowest concentration found to suppress growth. With `[C-]#[N+]c1ccccc1/C=C/c1ccc(OC)cc1`, the minimal inhibitory concentration (MIC) in series [1] was 4 µM (≈ 0.941 µg/mL); in series [2], 8 µM (≈ 1.88 µg/mL); in [3], 2 µM (≈ 0.471 µg/mL); in [4], 16 µM (≈ 3.76 µg/mL); in [5] it was greater than 128 µM; in [6] it was 8 µM (≈ 1.88 µg/mL). The MIC in series [7] was determined as 32 µM (≈ 7.53 µg/mL); in [8], 4 µM (≈ 0.941 µg/mL); in [9], 32 µM (≈ 7.53 µg/mL). In addition, the Activity result in series [10] is on record as “Non-toxic”; in [11], “Non-toxic”; in series [12], “Toxic”.

Take `[C-]#[N+]c1ccccc1/C=C/c1cccc(OC)c1`: the MIC came to 8 µM (≈ 1.88 µg/mL) in series [1]; 8 µM (≈ 1.88 µg/mL) in series [2]; 4 µM (≈ 0.941 µg/mL) in series [3]; 16 µM (≈ 3.76 µg/mL) in series [4]; 32 µM (≈ 7.53 µg/mL) in [5]; 16 µM (≈ 3.76 µg/mL) in [6]. Moreover, the MIC is 32 µM (≈ 7.53 µg/mL) in series [7], 4 µM (≈ 0.941 µg/mL) in [8] and 32 µM (≈ 7.53 µg/mL) in series [9]. Further, the Activity result in series [10], in series [11] and in [12] was “Non-toxic” each time.

For `[C-]#[N+]c1ccccc1/C=C/c1ccccc1OC`, the MIC in [1], in [2], in series [3], in series [4], in series [5] and in series [6] was 8 µM (≈ 1.88 µg/mL) each time. Moreover, the MIC is 16 µM (≈ 3.76 µg/mL) in series [7], 4 µM (≈ 0.941 µg/mL) in series [8] and 16 µM (≈ 3.76 µg/mL) in series [9]. Also, the Activity entry is on record as “Non-toxic” in [10], “Non-toxic” in series [11] and “Toxic” in series [12].

As for `[C-]#[N+]c1ccccc1/C=C/c1ccc(F)cc1`, the minimum inhibitory concentration (MIC) in [1] turned out to be 4 µM (≈ 0.893 µg/mL); in [2], 8 µM (≈ 1.79 µg/mL); in [3], 2 µM (≈ 0.446 µg/mL); in series [4], 8 µM (≈ 1.79 µg/mL); in series [5], 16 µM (≈ 3.57 µg/mL); in series [6], 8 µM (≈ 1.79 µg/mL). Moreover, the MIC in series [7] came out at 16 µM (≈ 3.57 µg/mL); in series [8], 4 µM (≈ 0.893 µg/mL); in series [9] it was 32 µM (≈ 7.14 µg/mL). In addition, the Activity entry is “Non-toxic” in series [10], “Non-toxic” in series [11] and “Toxic” in series [12].

For `[C-]#[N+]c1ccccc1/C=C/c1ccccc1F`, the minimal inhibitory concentration (MIC) stood at 4 µM (≈ 0.893 µg/mL) in series [1]; 8 µM (≈ 1.79 µg/mL) in [2]; 2 µM (≈ 0.446 µg/mL) in [3]; 16 µM (≈ 3.57 µg/mL) in series [4]; 16 µM (≈ 3.57 µg/mL) in series [5]; 8 µM (≈ 1.79 µg/mL) in series [6]. In addition, the MIC in series [7] was determined as 32 µM (≈ 7.14 µg/mL); in series [8], 4 µM (≈ 0.893 µg/mL); in series [9] it was 32 µM (≈ 7.14 µg/mL). Moreover, the results for the Activity result in series [10], in [11] and in [12] were “Non-toxic”, “Non-toxic” and “Toxic”, respectively.

`[C-]#[N+]c1ccccc1/C=C/c1cccc(F)c1`: the MIC in [1] came to 8 µM (≈ 1.79 µg/mL); in [2], 16 µM (≈ 3.57 µg/mL); in series [3], 16 µM (≈ 3.57 µg/mL); in [4] it was 32 µM (≈ 7.14 µg/mL); in series [5], 128 µM (≈ 28.6 µg/mL); in [6], 16 µM (≈ 3.57 µg/mL). For the same molecule, the figures for the minimum inhibitory concentration (MIC) in [7], in [8] and in [9] were 128 µM (≈ 28.6 µg/mL), 8 µM (≈ 1.79 µg/mL) and 128 µM (≈ 28.6 µg/mL), respectively. The Activity result in series [10] is “Non-toxic”; in series [11], “Toxic”; in [12], “Toxic”.

Take `[C-]#[N+]c1ccccc1/C=C/c1ccc(C(F)(F)F)cc1`: the minimum inhibitory concentration (MIC) in series [1] stood at 4 µM (≈ 1.09 µg/mL); in [2] it was 4 µM (≈ 1.09 µg/mL); in [3] it was 2 µM (≈ 0.547 µg/mL); in [4], 8 µM (≈ 2.19 µg/mL); in series [5], 16 µM (≈ 4.37 µg/mL); in series [6] it was 2 µM (≈ 0.547 µg/mL). Also, the minimal inhibitory concentration (MIC) was found to be 16 µM (≈ 4.37 µg/mL) in series [7], 2 µM (≈ 0.547 µg/mL) in [8] and 16 µM (≈ 4.37 µg/mL) in [9]. Also, the Activity entry in series [10] was “Non-toxic”; in [11], “Non-toxic”; in series [12] it was “Toxic”.

`[C-]#[N+]c1ccccc1/C=C/c1ccccc1C(F)(F)F`: the minimal inhibitory concentration (MIC) was found to be 8 µM (≈ 2.19 µg/mL) in series [1]; 16 µM (≈ 4.37 µg/mL) in series [2]; 16 µM (≈ 4.37 µg/mL) in [3]; 32 µM (≈ 8.74 µg/mL) in [4]; 16 µM (≈ 4.37 µg/mL) in series [5]; 16 µM (≈ 4.37 µg/mL) in [6]. The results for the MIC in series [7], in series [8] and in series [9] were greater than 128 µM, 8 µM (≈ 2.19 µg/mL) and 32 µM (≈ 8.74 µg/mL), respectively. Also, the Activity entry is “Non-toxic” in [10], “Non-toxic” in [11] and “Toxic” in series [12].

For the origin of these results see ChEMBL document CHEMBL3611989, “Discovery and characterization of aryl isonitriles as a new class of compounds versus methicillin- and vancomycin-resistant Staphylococcus aureus” (Eur J Med Chem, 2015).
